ChEMBL document CHEMBL1123465, “Buspirone analogues. 2. Structure-activity relationships of aromatic imide derivatives” (J Med Chem, 1986)
Calls of active or inactive are those of the source. The rule behind the calls is not given here.

Legend:
D(2) dopamine receptor = D(2) dopamine receptor (Rattus norvegicus, UniProt P61169); test: Binding affinity at Dopamine receptor D2 in rat corpus striatum by displacing [3H]-spiperone.; format: tissue-based
Summary of the method: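 Washed membranes from male Sprague-Dawley rat corpora striata were preincubated 10 min at 37 °C in Hepes-KOH pH 7.4 buffer with NaCl, KCl, CaCl2, MgCl2, ascorbic acid and 10 μM pargyline. 20-50 μg protein was incubated with 100 pM [3H]spiperone for 15 min at 37 °C, in duplicate. Nonspecific binding was defined with 10 μM D-(+)-butaclamol. IC50 came from log-probit linear regression over 3-5 concentrations.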

Rattus norvegicus [1] = test: Effective oral dose that conditioned avoidance response in rat; format: functional
Summary of the method: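 On day 10, trained rats (groups of 5-10) were given drug or vehicle by oral gavage and tested at the time of maximal activity. Responses over 30 min (11 trials at 3-min intervals) were pooled across dose levels to calculate the dose suppressing avoidance in 50% of animals (ED50).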

Rattus norvegicus [2] = test: Effective oral dose that produce reversal of trifluoperazine-induced catalepsy in rat; format: functional
Rattus norvegicus [3] = species: Rattus norvegicus; test: Maximum effective dose that causes vogel anticonflict effect when given through oral route; IA=Inactive; format: functional, organism-based
Summary of the method: (§1)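 Reverse day-night cycled rats were water deprived 24 h, bottle trained for 15 min, then deprived a further 23.5 h. Compound was given orally before testing, and licks were counted, with brief grid shocks after a set lick number. Activity meant more licking than controls (Student's t test, p < 0.05). Maximum dose examined was 20 mg/kg.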

Rattus norvegicus [4] = species: Rattus norvegicus; test: Maximum effective dose that causes vogel anticonflict effect when given through oral route; format: functional; conditions: read-out: MED; summary of the method: as §1
Rattus norvegicus [5] = species: Rattus norvegicus; test: Inhibition of induced serotonin syndrome; IA=Inactive; format: functional, organism-based
Rattus norvegicus [6] = species: Rattus norvegicus; test: Inhibition of dorsal raphe neuron firing; format: functional
Rattus norvegicus [7] = test: Inhibition of dorsal raphe neuron firing when given iv; format: functional
Rattus norvegicus [8] = test: Induction of serotonin syndrome when given po

Sequence of D(2) dopamine receptor (P61169 whole entry): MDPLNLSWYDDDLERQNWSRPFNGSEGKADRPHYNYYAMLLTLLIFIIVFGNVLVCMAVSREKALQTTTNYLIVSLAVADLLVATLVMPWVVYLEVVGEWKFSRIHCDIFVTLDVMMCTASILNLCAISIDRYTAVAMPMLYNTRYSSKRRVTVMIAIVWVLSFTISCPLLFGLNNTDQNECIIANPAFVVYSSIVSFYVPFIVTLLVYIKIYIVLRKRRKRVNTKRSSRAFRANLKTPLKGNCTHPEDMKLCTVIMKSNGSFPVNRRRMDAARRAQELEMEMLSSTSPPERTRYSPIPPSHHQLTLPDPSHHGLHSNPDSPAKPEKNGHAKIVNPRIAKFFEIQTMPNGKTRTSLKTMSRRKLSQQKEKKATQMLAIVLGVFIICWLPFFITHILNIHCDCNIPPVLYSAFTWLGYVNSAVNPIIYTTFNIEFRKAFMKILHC

SMILES	IC50 (D(2) dopamine receptor) [nM]	ED50 (Rattus norvegicus [1]) [mg/kg]	ED50 (Rattus norvegicus [2]) [mg/kg]	MED (Rattus norvegicus [3])	minimal effective dose (Rattus norvegicus [4]) [mg/kg]	ED50 (Rattus norvegicus [5])	ED50 (Rattus norvegicus [6]) [mg/kg]	ED50 (Rattus norvegicus [7]) [mg/kg]	ED50 (Rattus norvegicus [8]) [mg/kg]
Cl.O=C1CC2(CCCc3ccccc32)C(=O)N1CCCCN1CCN(c2ncccn2)CC1 (stereo not given)	> 1000	50	> 20	inactive					
Cl.N#Cc1cccnc1N1CCN(CCCCN2C(=O)CC3(CCCc4ccccc43)C2=O)CC1 (stereo not given)	310	100	> 20						
CC1(c2ccc(F)cc2)CC(=O)N(CCCN2CCN(c3ncccn3)CC2)C1=O (stereo not given)	> 1000	> 100	> 20						
O=C1c2cc(Cl)c(Cl)cc2C(=O)N1CCCCN1CCN(c2ncccn2)CC1	> 1000	> 100							
Cl.O=C1C2CC=CCC2C(=O)N1CCCCN1CCN(c2ncccn2)CC1 (stereo not given)	> 1000	> 100							
CSc1nc(N2CCN(CCCCN3C(=O)c4ccccc4C3=O)CC2)ncc1F.Cl	> 1000	> 100	> 20						
O=C1c2ccc([N+](=O)[O-])cc2C(=O)N1CCCCN1CCN(c2ncccn2)CC1	> 1000	75	> 20						
Cl.O=C1CC2(CCc3ccccc3C2)C(=O)N1CCCCN1CCN(c2ncccn2)CC1 (stereo not given)	540	58	13		5				
O=C1CC(c2ccccc2)(c2ccccc2)C(=O)N1CCCCN1CCN(c2nsc3ccccc23)CC1	230	> 100	> 20						
Cl.O=C1CC2(CCCC2)CC(=O)N1CCCCN1CCN(c2ncccn2)CC1 [BUSPIRONE HYDROCHLORIDE]			3.6		1	inactive	0.01		
CC1(C)CC(=O)N(CCCCN2CCN(c3ncccn3)CC2)C(=O)C1.Cl [GEPIRONE HYDROCHLORIDE]		53	6.5		1			0.025	17.1
N#Cc1cccnc1N1CCN(CCCCN2C(=O)CC(c3ccccc3)(c3ccccc3)C2=O)CC1	> 1000	> 100	> 20						
CC1(c2ccc(F)cc2)CC(=O)N(CCCCN2CCN(c3nsc4ccccc34)CC2)C1=O (stereo not given)	120	100	> 20						
Cl.O=C1CC2(CCc3ccccc32)C(=O)N1CCCCN1CCN(c2ncccn2)CC1 (stereo not given)	1300	54	11.5	inactive					
CC1(c2ccccc2)CC(=O)N(CCCCN2CCN(c3ncccn3)CC2)C1=O.Cl (stereo not given)	> 1000	60							
Cc1ccc(S(=O)(=O)O)cc1.O=C1CC2(CCCc3ccccc32)C(=O)N1CCCCN1CCN(c2nsc3ccccc23)CC1 (stereo not given)		> 100	> 20						
Cl.N#Cc1cccnc1N1CCN(CCCCN2C(=O)c3ccc([N+](=O)[O-])cc3C2=O)CC1	> 1000	78	> 20						
O=C1CC(c2ccccc2)(c2ccccc2)C(=O)N1CCCCN1CCN(c2ncccn2)CC1	> 1000	> 100	> 20		10				
O=C1c2ccccc2C(=O)N1CCCCN1CCN(c2ncccn2)CC1	> 1000	65	20	inactive					
CC1(c2ccc(F)cc2)CC(=O)N(CCCCN2CCN(c3ncccc3C#N)CC2)C1=O (stereo not given)	710	100	20	inactive					
CC1(c2ccc(F)cc2)CC(=O)N(CCCCN2CCN(c3ncccn3)CC2)C1=O (stereo not given)	> 1000	56	11	inactive					
CC1(c2ccc(F)cc2)CC(=O)N(CCN2CCN(c3ncccn3)CC2)C1=O (stereo not given)	> 1000	> 100	> 20						
O=C1c2c(Cl)c(Cl)c(Cl)c(Cl)c2C(=O)N1CCCCN1CCN(c2ncccn2)CC1	> 1000	> 100	> 20						
